Experimental data as given in paper PMC6431230 (Proceedings of the National Academy of Sciences of the …, 2019).
Each block holds one molecule with its values, some of them ahead of it. Bridge positions count the residues as written; N and C are the ends. Square brackets hold non-standard residues; d marks the D form. Ends that are not written are not given here. Peptide text beside a SMILES is read from it. Orn = NCCC[C@H](N)C(=O)O; Mpa = O=C(O)CCS

Key:
ants = experiment: Effect of injected DMSO on ant survivability; type: in vivo, Camponotus fellah
inotocin receptor [1] = experiment: TR-FRET; type: binding, Camponotus fellah; conditions: 10 nM labeled inotocin ligand, atosiban 1.95 µM to 2 mM
CYP4G1 expression = experiment: CYP4G1 expression; type: in vivo, Camponotus fellah; conditions: 24 h
Summary of the method: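 Workers were chilled on ice and injected with 1.5 µL into the abdomen through the intersegmental membrane. Controls received ant saline mixed with water (1:10 for 1 mM, 1:5 for 2 mM). RNA was extracted 24 h post-injection. SYBR qRT-PCR on 200 ng total RNA used ef1a/rp2 references and per-experiment average scaling.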

[2] = molecular target: T1, oxytocin receptor (human OXTR) (Homo sapiens, UniProt P30559); experiment: Calcium assay; type: cell-based
T1 sequence (P30559 1-389): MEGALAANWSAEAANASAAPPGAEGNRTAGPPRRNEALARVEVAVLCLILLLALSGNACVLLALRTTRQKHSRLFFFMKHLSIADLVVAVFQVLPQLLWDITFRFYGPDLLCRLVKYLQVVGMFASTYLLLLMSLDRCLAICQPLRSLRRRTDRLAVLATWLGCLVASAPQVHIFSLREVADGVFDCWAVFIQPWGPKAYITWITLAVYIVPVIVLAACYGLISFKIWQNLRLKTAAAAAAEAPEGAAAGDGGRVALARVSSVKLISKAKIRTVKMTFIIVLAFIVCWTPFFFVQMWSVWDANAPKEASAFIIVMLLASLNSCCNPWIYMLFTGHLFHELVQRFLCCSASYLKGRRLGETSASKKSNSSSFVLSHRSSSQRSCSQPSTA

[3] = tested on: cuticular hydrocarbons (CHCs); experiment: Cuticular hydrocarbon quantification after antagonist injection; type: in vivo, Camponotus fellah; conditions: injection of 2 mM atosiban
Summary of the method: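 Workers were ice-anesthetized and injected with 1.5 µL into the abdomen through the intersegmental membrane. Dosing was 100 µM test compound in 1% DMSO, or 2 mM of the water-soluble antagonist. Controls were ant saline mixed with the matching solvent (DMSO 1:100; water 1:5). Normal, branched and total cuticular alkanes were then extracted and quantified.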

[4] = molecular target: inotocin receptor (not stated (C. fellah or C. japonicus cDNA cloned)); experiment: FRET or BRET
inotocin receptor [5] = experiment: Calcium assay; type: cell-based, Camponotus fellah; conditions: CHO cells expressing inotocin receptor, Fluo-4 cytosolic calcium

Molecule: C[S+](C)[O-] [DMSO]
Effect on ant survivability (ants; 1% DMSO): no effect on survivability
Effect on ant survivability (ants; 10% DMSO): high lethality

IC50, decrease in FRET ratio (binding between inotocin and inotocin receptor) (inotocin receptor [1]): 58.8 µM
IC50 [2]: 0.65 µM
Molecule: CCOc1ccc(C[C@H]2NC(=O)CCSSC[C@@H](C(=O)N3CCC[C@H]3C(=O)N[C@@H](CCCN)C(=O)NCC(N)=O)NC(=O)[C@H](CC(N)=O)NC(=O)[C@H]([C@@H](C)O)NC(=O)[C@H]([C@@H](C)CC)NC2=O)cc1 [atosiban] ([Mpa][dY](Et)ITNCP[Orn]G-NH2; disulfide 1-6 (inferred))
CYP4G1 expression vs control (CYP4G1 expression; 1 mM injected, P = 0.026): significantly down-regulated
CYP4G1 expression vs control (CYP4G1 expression; 2 mM injected, P = 0.0002): significantly down-regulated
Quantity of normal alkanes vs control ([3]; P = 0.008): reduced quantities
Total quantity of alkanes vs control ([3]; P = 0.012): significantly lower
Quantity of branched alkanes vs control ([3]; P = 0.088): tendency for reduced

IC50 [4]: 58.8 µM
Molecule: atosiban (peptide)

Molecule: vasopressin (CYFQNCPRG-NH2; disulfide 1-6 (inferred); ends not checked; UniProt P01185 20-28, looked up)
Activation of inotocin receptor (inotocin receptor [5]): not
